Measurements from ChEMBL document CHEMBL3808367, “Novel HIV-1 Non-nucleoside Reverse Transcriptase Inhibitor Agents: Optimization of Diarylanilines with High Potency against Wild-Type and Rilpivirine-Resistant E138K Mutant Virus” (J Med Chem, 2016).
In brackets after ≈: the same amount, converted by molar mass.

Assays:
[1] = system: Human immunodeficiency virus 1; assay: Antiviral activity against HIV1 NL4-3 assessed as inhibition of viral infection in human TZM-bl cells measured after 1 day by luciferase reporter gene assay; type: functional, organism-based; conditions: Human immunodeficiency virus 1, NL4-3, TZM-bl, 24 h
[2] = system: Human immunodeficiency virus 1; assay: Antiviral activity against rilpivirine resistant HIV1 harboring reverse transcriptase E138K mutant assessed as inhibition of viral infection in human TZM-bl cells measured after 1 day by luciferase reporter gene assay; type: functional, organism-based; conditions: Human immunodeficiency virus 1, TZM-bl, 24 h
[3] = Cytotoxicity against human TZM-bl cells assessed as reduction in cell viability after 1 day by CytoTox-Glo assay; type: cell-based; conditions: for CC50: tzm, 24 h
Summary of the method: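 TZM-bl cells exposed to graded compound concentrations for 1 day, run in parallel with the antiviral assay. Viability read by CytoTox-Glo following the manufacturer's protocol.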

[4] = system: Human immunodeficiency virus 1; assay: Resistance index, ratio of EC50 for […] resistant HIV1 A17 harboring reverse transcriptase K103N/Y181C double mutant infected in human MT2 cells to EC50 for HIV1 3B infected in human MT2 cells; type: functional
Summary of the method: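 Fold change is EC50 against A17 (K103N/Y181C) divided by EC50 against IIIB. Both are from the MT-2 assay: 100 TCID50 virus, overnight exposure to compound, then compound-free medium, and day-4 p24 ELISA.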

[5] = n-octanol-water partition coefficient, logP of compound at pH 7.4 stirred for 24 hrs followed by overnight incubation by HPLC analysis; type: physicochemical
Liver microsome = assay: Half life in human liver microsomes at 1 uM by LC-MS analysis; type: ADME
Summary of the method: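 Compound at 1 µM final with 0.1 mg/mL human liver microsomes, 5 mM MgCl2, 1.0 mM NADPH in 0.1 M potassium phosphate pH 7.4 at 37 °C. Quenched with ice-cold acetonitrile at 0, 5, 15, 30 and 45 min, in duplicate. Parent measured by LC-MS/MS (MRM, ESI).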

[6] = Metabolic stability in human liver microsomes assessed as parent compound remaining at 1 uM incubated for 30 mins in presence of NADPH by LC-MS analysis; type: ADME; conditions: read-out: Stability
Summary of the method: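 Compound at 1 µM final with 0.1 mg/mL human liver microsomes, 5 mM MgCl2, 1.0 mM NADPH in 0.1 M potassium phosphate pH 7.4 at 37 °C. Parent measured by LC-MS/MS (MRM, ESI).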

[7] = system: Human immunodeficiency virus 1; assay: Resistance index, ratio of EC50 for rilpivirine resistant HIV1 harboring reverse transcriptase E138K mutant infected in human TZM-bl cells to EC50 for HIV1 NL4-3 infected in human TZM-bl cells; type: functional
[8] = Selectivity index, ratio of CC50 for human TZM-bl cells to EC50 for HIV1 3B infected in human MT2 cells; type: toxicity, cell-based
[9] = system: Human immunodeficiency virus 1; assay: Antiviral activity against […] resistant HIV1 A17 harboring reverse transcriptase K103N/Y181C double mutant infected in human MT2 cells measured on day 4 post infection by p24 ELISA method; type: functional, organism-based; conditions: Human immunodeficiency virus 1, A17, MT2, 96 h
Summary of the method: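 MT-2 cells (10^4 per well) were infected with 100 TCID50 of IIIB or A17 in RPMI 1640 with 10% FBS, with or without graded compound concentrations, overnight. Medium was then replaced with compound-free medium. On day 4, supernatant was mixed with an equal volume of 5% Triton X-100 and p24 was quantified by ELISA. EC50 was calculated from percent inhibition of p24 production.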

[10] = system: Human immunodeficiency virus 1; assay: Antiviral activity against HIV1 3B infected in human MT2 cells measured on day 4 post infection by p24 ELISA method; type: functional, organism-based; conditions: Human immunodeficiency virus 1, 3B, MT2, 96 h
[11] = Aqueous solubility in 0.01 M Hcl at pH 2 at 10 mg/ml after 4 hrs by UV-HPLC method; type: physicochemical; conditions: buffer, pH 2, 4 h
[12] = Aqueous solubility in pH 7.4 phosphate buffer at 10 mg/ml after 4 hrs by UV-HPLC method; type: physicochemical; conditions: pH 7.4, 4 h
[13] = system: Human immunodeficiency virus 1; assay: Resistance index, ratio of EC50 for rilpivirine resistant HIV1 harboring reverse transcriptase K101E mutant infected in human TZM-bl cells to EC50 for HIV1 NL4-3 infected in human TZM-bl cells; type: functional
[14] = system: Human immunodeficiency virus 1; assay: Resistance index, ratio of EC50 for multidrug resistant HIV1 harboring reverse transcriptase L74V/M41L/V106A/T215Y multimutant infected in human TZM-bl cells to EC50 for HIV1 NL4-3 infected in human TZM-bl cells; type: functional
[15] = system: Human immunodeficiency virus 1; assay: Antiviral activity against multidrug resistant HIV1 harboring reverse transcriptase L74V/M41L/V106A/T215Y multimutant assessed as inhibition of viral infection in human TZM-bl cells measured after 1 day by luciferase reporter gene assay; type: functional, organism-based; conditions: Human immunodeficiency virus 1, TZM-bl, 24 h
[16] = system: Human immunodeficiency virus 1; assay: Resistance index, ratio of EC50 for HIV1 NL4-3 harboring reverse transcriptase K101E mutant infected in human TZM-bl cells to EC50 for HIV1 NL4-3 infected in human TZM-bl cells; type: functional
[17] = system: Human immunodeficiency virus 1; assay: Antiviral activity against HIV1 NL4-3 harboring reverse transcriptase E138K mutant assessed as inhibition of viral infection in human TZM-bl cells measured after 1 day by luciferase reporter gene assay; type: functional, organism-based; conditions: Human immunodeficiency virus 1, NL4-3, TZM-bl, 24 h
Summary of the method: (§1)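 Single-round infection of TZM-bl cells with 800 TCID50 of NL4-3 or its RT-mutant variants, with compound at various concentrations. After 1 day, medium was replaced by Bright Glo reagent and luminescence was read.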

[18] = system: Human immunodeficiency virus 1; assay: Antiviral activity against HIV1 NL4-3 harboring reverse transcriptase K101E mutant assessed as inhibition of viral infection in human TZM-bl cells measured after 1 day by luciferase reporter gene assay; type: functional, organism-based; conditions: Human immunodeficiency virus 1, NL4-3, TZM-bl, 24 h; summary of the method: as §1
[19] = system: Human immunodeficiency virus 1; assay: Resistance index, ratio of EC50 for HIV1 NL4-3 harboring reverse transcriptase E138K mutant infected in human TZM-bl cells to EC50 for HIV1 NL4-3 infected in human TZM-bl cells; type: functional

Row | SMILES | EC50 [1] [nM] | EC50 [2] [nM] | Ratio EC50 [4] | logD at 24 h [5] | t1/2 (Liver microsome) [h] | remaining at 0.5 h, 1 µM [6] [%] | Ratio EC50 [7] | CC50 [3] [nM] | Ratio CC50/EC50 [8] | EC50 [9] [nM] | EC50 [10] [nM] | solubility [11] [µg/mL] | solubility [12] [µg/mL] | also measured
1 | COCc1cc(N)c(Nc2ccc(C#N)cc2)cc1Oc1c(C)cc(CCC#N)cc1C | 1.45 | 13.3 | 0.9 | 3.25 | 3.85 | 90.8 | 9.2 | – | – | – | – | – | – | CC50 at 24 h ([3]; TZM-bl cells): > 200000 nM
2 | CC(=O)OCc1cc(N)c(Nc2ccc(C#N)cc2)cc1Oc1c(C)cc(CCC#N)cc1C | 3.3 | 39.1 | 3.4 | 2.84 | 0.17 | 3 | 12 | 44800 | – | – | – | – | – | –
3 | CCOCc1cc(N)c(Nc2ccc(C#N)cc2)cc1Oc1c(C)cc(CCC#N)cc1C | 14.3 | 88.4 | 12 | – | – | – | 6.2 | 194000 | 51596 | 46.6 | 3.76 | – | – | –
4 | CNC(=O)c1cc(N)c(Nc2ccc(C#N)cc2)cc1Oc1c(Br)cc(CCC#N)cc1OC | 5.58 | 12.5 | 14 | 3.16 | 2.32 | 75.7 | 2.2 | 52400 | 24952 | 29.3 | 2.1 | 25.8 (≈ 49.6 µM) | 3.38 (≈ 6.5 µM) | –
5 | Cc1cc(CCC#N)cc(C)c1Oc1cc(Nc2ccc(C#N)cc2)c(N)cc1Cl | 11.3 | 19.7 | 2.7 | – | – | – | 1.7 | 10400 | 6303 | 4.49 | 1.65 | – | – | Ratio EC50 [13]: 3.3
6 | Cc1cc(CCC#N)cc(C)c1Oc1cc(Nc2ccc(C#N)cc2)c(N)cc1C(=O)N(C)C | 6.16 | 11.7 | 45 | 2.86 | 1.65 | 72.2 | 1.9 | 38200 | 24025 | 72.2 | 1.59 | 65.1 (≈ 144 µM) | 1.08 (≈ 2.38 µM) | –
7 | CCNC(=O)c1cc(N)c(Nc2ccc(C#N)cc2)cc1Oc1c(C)cc(CCC#N)cc1C | 4.63 | 8.59 | – | 3.63 | 2.88 | 85.2 | 1.9 | 105000 | 6140 | – | 17.1 | 69.4 (≈ 153 µM) | 1.08 (≈ 2.38 µM) | Ratio EC50 [13]: 4
8 | COc1cc(/C=C/C#N)cc(Br)c1Oc1ccc(N)c(Nc2ccc(C#N)cc2)n1 | 3.25 | – | – | – | – | – | – | – | – | – | – | – | – | Ratio EC50 [14]: 1.1; EC50 [15]: 3.5 nM; Ratio EC50 [16]: 1.1; EC50 [17]: 3.5 nM; EC50 [18]: 3.5 nM; Ratio EC50 [19]: 1.1
9 | Cc1cc(CCC#N)cc(C)c1Oc1cc(Nc2ccc(C#N)cc2)c(N)cc1Br | 3.26 | 65.2 | – | > 5 | 0.833 | 58.3 | – | 84800 | – | 13.9 | 0.49 | 0.25 (≈ 0.542 µM) | 0.12 (≈ 0.26 µM) | –
10 | Cc1cc(CCC#N)cc(C)c1Oc1cc(Nc2ccc(C#N)cc2)c(N)cc1CN(C)C | 2.73 | 23.4 | 1.1 | 2.52 | 3.85 | 93.3 | 8.6 | 23800 | 11019 | 2.46 | 2.16 | 260 (≈ 591 µM) | 23.4 (≈ 53.2 µM) | –
